# Measured values: ChEMBL document CHEMBL1137403, “Discovery of 2-[4-{{2-(2S,5R)-2-cyano-5-ethynyl-1-pyrrolidinyl]-2-oxoethyl]amino]- 4-methyl-1-piperidinyl]-4-pyridinecarboxylic acid (ABT-279): a very potent, selective, effective, and well-tolerated inhibitor of dipeptidyl peptidase-IV, useful for the treatment of diabetes” (J Med Chem, 2006)
# Experiments:
# [1] = Half life in Sprague-Dawley rat at 5 mg/kg, iv; type: ADME, organism-based; parameters: dose 5 mg/kg, route intravenous; conditions: in vivo
# [2] = Volume of distribution in Sprague-Dawley rat at 5 mg/kg, iv; type: ADME, organism-based; parameters: dose 5 mg/kg, route intravenous; conditions: in vivo, read-out: Vss
# [3] = AUC in Sprague-Dawley rat at 5 mg/kg, po; type: ADME, organism-based; parameters: dose 5 mg/kg, route oral; conditions: plasma
# [4] = Oral bioavailability in Sprague-Dawley rat at 5 mg/kg, po; type: ADME, organism-based; conditions: in vivo
# [5] = Half life in cynomolgus monkey at 2.5 mg/kg, po; type: ADME, organism-based, Macaca fascicularis; parameters: dose 2.5 mg/kg, route oral; conditions: in vivo
# [6] = Cmax in cynomolgus monkey at 2.5 mg/kg, po; type: ADME, organism-based, Macaca fascicularis; parameters: dose 2.5 mg/kg, route oral; conditions: in vivo
# [7] = Tmax in cynomolgus monkey at 2.5 mg/kg, po; type: ADME, organism-based, Macaca fascicularis; parameters: dose 2.5 mg/kg, route oral; conditions: in vivo
# [8] = AUC in cynomolgus monkey at 2.5 mg/kg, po; type: ADME, organism-based, Macaca fascicularis; parameters: dose 2.5 mg/kg, route oral; conditions: plasma
# [9] = molecular target: Dipeptidyl peptidase 4 (Rattus norvegicus) (UniProt P14740); test: Inhibition of Zucker rat plasma DPP4 after 4 hrs at 1 mg/kg; type: functional, organism-based; parameters: dose 1 mg/kg
# Method in brief: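 Female Zucker diabetic fatty rats, 10 weeks old, fasted overnight, then given a single oral dose of 1 mg/kg or vehicle. Plasma DPP-IV activity inhibition and plasma drug level were measured 4 h post-dose, at the point when the rats were given free access to a liquid mixed meal (Ensure).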
# [10] = species: Rattus norvegicus; test: GLP1 level in Zucker rat after 10 mins; type: functional
# Method in brief: (§1)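 Female ZDF rats, 10 weeks old, fasted overnight, then dosed orally with vehicle or drug. Four hours after dosing (t = 0) they had free access for 4 h to a liquid mixed meal (Ensure). Plasma was sampled for drug level, active GLP-1, insulin, glucagon and glucose.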
# [11] = species: Rattus norvegicus; test: Insulin level in Zucker rat after 10 mins; type: functional; method in brief: as §1
# [12] = species: Rattus norvegicus; test: Increase in insulin level in Zucker rat after 10 mins relative to control; type: functional; method in brief: as §1
# [13] = species: Rattus norvegicus; test: Reduction in glucagon level in Zucker rat after 30 mins relative to control; type: functional; parameters: scale not given: the % may be the effect or the level left; method in brief: as §1
# [14] = species: Rattus norvegicus; test: Reduction in postprandial glucose excursion in Zucker rat measured as AUC glucose (0-240 min); type: functional, organism-based; parameters: time < 4 hr; method in brief: as §1
# [15] = species: Rattus norvegicus; test: Reduction in postprandial glucose excursion in Zucker rat measured as AUC glucose (0-240 min) relative to control; type: functional; parameters: scale not given: the % may be the effect or the level left; method in brief: as §1
# [16] = molecular target: Cytochrome P450 3A4 (Homo sapiens, UniProt P08684); test: Inhibition of CYP3A4; type: ADME
# [17] = molecular target: Cytochrome P450 2D6 (Homo sapiens, UniProt P10635); test: Inhibition of CYP2D6; type: ADME
# [18] = molecular target: Cytochrome P450 2C9 (Homo sapiens, UniProt P11712); test: Inhibition of CYP2C9; type: ADME
# [19] = molecular target: Voltage-gated inwardly rectifying potassium channel KCNH2 (Homo sapiens, UniProt Q12809); test: Binding affinity to hERG
# [20] = Volume of distribution in terminal phase in Sprague-Dawley rat at 5 mg/kg, iv; type: ADME, organism-based; parameters: dose 5 mg/kg, route intravenous; conditions: in vivo, read-out: Vbeta
# [21] = AUC in Sprague-Dawley rat at 5 mg/kg, iv; type: ADME, organism-based; parameters: dose 5 mg/kg, route intravenous; conditions: plasma
# Method in brief: (§2)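 Single intravenous dose. Plasma drug exposure is reported as area under the curve in µg-hr/mL. It is listed in the same table as T1/2, Vss, Vβ and plasma clearance (CLp).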
# [22] = Plasma clearance in Sprague-Dawley rat at 5 mg/kg, iv; type: ADME, organism-based; parameters: dose 5 mg/kg, route intravenous
# [23] = Half life in cynomolgus monkey at 2.5 mg/kg, iv; type: ADME, organism-based, Macaca fascicularis; parameters: dose 2.5 mg/kg, route intravenous; conditions: in vivo
# [24] = Volume of distribution in cynomolgus monkey at 2.5 mg/kg, iv; type: ADME, organism-based, Macaca fascicularis; parameters: dose 2.5 mg/kg, route intravenous; conditions: in vivo, read-out: Vss
# [25] = Volume of distribution in terminal phase in cynomolgus monkey at 2.5 mg/kg, iv; type: ADME, organism-based, Macaca fascicularis; parameters: dose 2.5 mg/kg, route intravenous; conditions: in vivo, read-out: Vbeta
# [26] = AUC in cynomolgus monkey at 2.5 mg/kg, iv; type: ADME, organism-based, Macaca fascicularis; parameters: dose 2.5 mg/kg, route intravenous; conditions: plasma; method in brief: as §2
# [27] = Plasma clearance in cynomolgus monkey at 2.5 mg/kg, iv; type: ADME, organism-based, Macaca fascicularis; parameters: dose 2.5 mg/kg, route intravenous
# Chain of Cytochrome P450 2D6 (P10635 whole entry): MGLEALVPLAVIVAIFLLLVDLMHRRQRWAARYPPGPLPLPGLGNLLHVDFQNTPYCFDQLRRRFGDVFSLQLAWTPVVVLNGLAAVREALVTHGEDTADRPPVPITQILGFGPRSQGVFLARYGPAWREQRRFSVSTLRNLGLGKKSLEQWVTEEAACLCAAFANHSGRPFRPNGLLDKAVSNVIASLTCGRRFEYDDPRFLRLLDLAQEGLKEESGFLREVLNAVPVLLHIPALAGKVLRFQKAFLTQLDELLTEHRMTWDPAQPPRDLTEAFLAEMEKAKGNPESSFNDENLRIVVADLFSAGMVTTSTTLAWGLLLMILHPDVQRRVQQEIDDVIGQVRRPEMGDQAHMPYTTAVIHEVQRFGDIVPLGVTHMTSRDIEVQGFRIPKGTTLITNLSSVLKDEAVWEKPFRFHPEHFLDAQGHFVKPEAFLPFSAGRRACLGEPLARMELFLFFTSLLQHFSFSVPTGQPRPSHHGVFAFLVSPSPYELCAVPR
# Chain of Voltage-gated inwardly rectifying potassium channel KCNH2 (Q12809 whole entry): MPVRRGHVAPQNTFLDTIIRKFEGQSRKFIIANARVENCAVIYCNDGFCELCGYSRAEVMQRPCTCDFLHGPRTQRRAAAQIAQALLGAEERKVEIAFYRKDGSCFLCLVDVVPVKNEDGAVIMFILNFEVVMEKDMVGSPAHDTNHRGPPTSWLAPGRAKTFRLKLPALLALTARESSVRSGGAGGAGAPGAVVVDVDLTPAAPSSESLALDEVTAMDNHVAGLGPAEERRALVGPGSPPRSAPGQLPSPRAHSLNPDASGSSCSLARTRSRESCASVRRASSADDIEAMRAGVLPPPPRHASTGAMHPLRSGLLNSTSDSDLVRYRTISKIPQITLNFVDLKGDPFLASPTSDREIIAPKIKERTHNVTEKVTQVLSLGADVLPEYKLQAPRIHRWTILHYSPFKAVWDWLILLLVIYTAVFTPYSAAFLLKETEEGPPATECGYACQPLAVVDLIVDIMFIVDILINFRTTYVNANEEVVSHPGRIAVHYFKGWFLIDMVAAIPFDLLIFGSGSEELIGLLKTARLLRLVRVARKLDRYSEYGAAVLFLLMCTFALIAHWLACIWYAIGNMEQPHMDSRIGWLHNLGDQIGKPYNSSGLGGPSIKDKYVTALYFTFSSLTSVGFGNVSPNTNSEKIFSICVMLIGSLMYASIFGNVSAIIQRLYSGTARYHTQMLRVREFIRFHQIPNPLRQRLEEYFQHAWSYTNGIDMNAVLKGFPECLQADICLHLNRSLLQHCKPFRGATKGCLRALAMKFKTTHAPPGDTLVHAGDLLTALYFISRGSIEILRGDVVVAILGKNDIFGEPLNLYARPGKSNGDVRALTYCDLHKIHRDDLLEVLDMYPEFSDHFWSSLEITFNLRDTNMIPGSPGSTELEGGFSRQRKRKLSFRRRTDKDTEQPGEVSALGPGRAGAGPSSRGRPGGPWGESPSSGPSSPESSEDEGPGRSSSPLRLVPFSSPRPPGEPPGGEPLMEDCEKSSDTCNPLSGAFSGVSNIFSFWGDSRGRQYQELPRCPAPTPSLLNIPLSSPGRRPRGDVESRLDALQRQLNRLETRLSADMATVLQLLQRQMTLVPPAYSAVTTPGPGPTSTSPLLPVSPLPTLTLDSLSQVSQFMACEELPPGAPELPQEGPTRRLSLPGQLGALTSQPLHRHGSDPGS
# Chain of Cytochrome P450 3A4 (P08684 whole entry): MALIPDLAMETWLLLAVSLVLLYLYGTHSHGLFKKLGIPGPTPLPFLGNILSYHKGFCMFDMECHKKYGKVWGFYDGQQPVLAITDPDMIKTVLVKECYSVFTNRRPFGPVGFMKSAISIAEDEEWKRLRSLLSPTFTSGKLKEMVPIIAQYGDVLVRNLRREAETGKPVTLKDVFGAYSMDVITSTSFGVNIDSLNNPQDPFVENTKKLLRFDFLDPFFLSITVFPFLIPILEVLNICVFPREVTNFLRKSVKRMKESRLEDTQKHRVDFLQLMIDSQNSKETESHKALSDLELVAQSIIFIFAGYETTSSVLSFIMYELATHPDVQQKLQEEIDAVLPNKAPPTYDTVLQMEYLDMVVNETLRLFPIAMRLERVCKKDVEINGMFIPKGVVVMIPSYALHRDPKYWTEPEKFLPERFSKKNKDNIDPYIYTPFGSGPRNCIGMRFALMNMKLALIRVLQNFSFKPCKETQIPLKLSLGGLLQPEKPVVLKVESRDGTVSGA
# Chain of Dipeptidyl peptidase 4 (Rattus norvegicus) (P14740 whole entry, looked up): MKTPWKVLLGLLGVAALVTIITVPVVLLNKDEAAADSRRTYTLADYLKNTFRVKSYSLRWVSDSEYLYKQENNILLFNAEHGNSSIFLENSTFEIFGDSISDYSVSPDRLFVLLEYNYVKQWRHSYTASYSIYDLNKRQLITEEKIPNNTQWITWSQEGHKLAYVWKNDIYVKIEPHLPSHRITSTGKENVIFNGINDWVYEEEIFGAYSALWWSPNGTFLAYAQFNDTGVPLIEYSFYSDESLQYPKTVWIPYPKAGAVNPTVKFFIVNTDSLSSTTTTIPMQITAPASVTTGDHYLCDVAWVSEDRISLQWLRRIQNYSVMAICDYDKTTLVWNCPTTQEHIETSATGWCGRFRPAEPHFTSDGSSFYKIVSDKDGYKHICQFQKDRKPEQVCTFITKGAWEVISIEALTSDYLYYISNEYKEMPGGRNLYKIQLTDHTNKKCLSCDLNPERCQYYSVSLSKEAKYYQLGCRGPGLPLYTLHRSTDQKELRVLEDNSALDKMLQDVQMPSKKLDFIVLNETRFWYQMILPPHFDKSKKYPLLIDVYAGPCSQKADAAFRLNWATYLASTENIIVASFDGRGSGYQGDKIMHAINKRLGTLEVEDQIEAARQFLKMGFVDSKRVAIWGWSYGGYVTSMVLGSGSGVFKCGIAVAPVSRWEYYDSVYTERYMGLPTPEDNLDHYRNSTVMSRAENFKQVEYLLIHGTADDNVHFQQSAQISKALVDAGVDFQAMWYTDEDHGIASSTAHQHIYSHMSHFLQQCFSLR
# Chain of Cytochrome P450 2C9 (P11712 whole entry): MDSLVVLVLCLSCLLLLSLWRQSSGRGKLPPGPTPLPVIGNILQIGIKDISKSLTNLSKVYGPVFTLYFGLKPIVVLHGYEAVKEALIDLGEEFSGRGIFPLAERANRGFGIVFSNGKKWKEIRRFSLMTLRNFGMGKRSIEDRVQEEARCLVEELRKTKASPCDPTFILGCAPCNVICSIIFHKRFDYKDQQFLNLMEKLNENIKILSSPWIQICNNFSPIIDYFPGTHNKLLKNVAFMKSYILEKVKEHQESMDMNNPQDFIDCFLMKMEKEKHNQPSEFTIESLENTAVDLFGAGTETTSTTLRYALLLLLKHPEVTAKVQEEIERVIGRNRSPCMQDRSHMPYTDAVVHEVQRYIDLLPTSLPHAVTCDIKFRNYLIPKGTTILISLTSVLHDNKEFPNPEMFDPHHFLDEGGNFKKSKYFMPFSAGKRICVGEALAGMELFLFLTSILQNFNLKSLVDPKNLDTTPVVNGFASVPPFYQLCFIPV
structure (smiles),measurement,setting,value
C#C[C@H]1CC[C@@H](C#N)N1C(=O)CNC1(C)CCN(c2cc(C(=O)O)ccn2)CC1,half-life,[1],6.8 h
same,Vd,[2],2.2 L/kg
same,AUC,[3],2100 ng·h/mL
same,bioavailability,[4],28%
same,half-life,[5],2 h
same,Cmax,[6],140 ng/mL
same,Tmax,[7],2.7 h
same,AUC,[8],580 ng·h/mL
same,inhibition,[9],87%
same,Activity,[10],29 pM
same,Activity,[11],39 ng/mL
same,Activity,[12],60%
same,Activity,[13],50%
same,AUC,[14],12500 mg/dL·min
same,Activity,[15],50%
same,IC50,[16],> 30 µM
same,IC50,[17],> 30 µM
same,IC50,[18],> 30 µM
same,Ki,[19],> 45.1 µM
same,Vd,[20],6.7 L/kg
same,AUC,[21],7600 ng·h/mL
same,clearance,[22],11.3 mL/min/kg
same,half-life,[23],1.7 h
same,Vd,[24],0.3 L/kg
same,Vd,[25],1.3 L/kg
same,AUC,[26],5200 ng·h/mL
same,clearance,[27],8.5 mL/min/kg
